The target in assay [1] is 5-hydroxytryptamine receptor 2A (Homo sapiens, UniProt P28223). Description: Binding affinity against human 5-hydroxytryptamine 2A receptor expressed in 293 cells using [3H]ketanserin. The class given is cell-based, HEK293. In outline: (§1)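 Radioligand binding at cloned human receptors expressed in 293 cells: [³H]ketanserin for 5-HT2A, [³H]mesulergine for 5-HT2C. Values are means ± SEM of n ≥ 3 determinations.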

Assay [2] has as its target T1, 5-hydroxytryptamine receptor 2C (Homo sapiens, UniProt P28335).
T1 sequence (P28335 whole entry): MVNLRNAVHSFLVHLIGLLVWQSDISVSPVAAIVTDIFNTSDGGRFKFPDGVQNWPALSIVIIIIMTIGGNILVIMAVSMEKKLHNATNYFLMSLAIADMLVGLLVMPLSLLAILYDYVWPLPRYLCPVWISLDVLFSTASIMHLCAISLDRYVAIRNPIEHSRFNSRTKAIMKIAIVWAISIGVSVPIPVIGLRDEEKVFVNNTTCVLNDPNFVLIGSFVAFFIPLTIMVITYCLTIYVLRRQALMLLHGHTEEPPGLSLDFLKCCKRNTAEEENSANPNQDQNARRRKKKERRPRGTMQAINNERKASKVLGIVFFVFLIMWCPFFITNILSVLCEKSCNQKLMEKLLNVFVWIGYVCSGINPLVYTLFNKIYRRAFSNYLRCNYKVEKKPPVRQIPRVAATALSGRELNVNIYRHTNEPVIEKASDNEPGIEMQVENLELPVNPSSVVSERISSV
Kind of assay: (§2) Binding affinity against human 5-hydroxytryptamine 2C receptor expressed in 293 cells using [3H]mesulergine. The format is cell-based, HEK293. In outline:
as §1

In assay [3] the target is 5-hydroxytryptamine receptor 2B (Rattus norvegicus, UniProt P30994). Description: Inhibitory potency against rat stomach fundus 5-hydroxytryptamine 2B receptor. The format is tissue-based. To be noted: read-out: pA2 (converted). In outline:
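Functional antagonism in isolated rat stomach fundus, with contraction evoked by 5-HT as the agonist. Values are means ± SEM of n ≥ 3 determinations.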

The subject of another assay is Rattus norvegicus. Description: In vivo potency to block hypolocomotion response to m-CPP in rat after oral administration. The format is functional. Particulars: read-out: ID50 (the source's name).
Assay [4] has as its target 5-hydroxytryptamine receptor 1E (Homo sapiens, UniProt P28566). Kind of assay: Binding affinity against human 5-hydroxytryptamine 1E receptor expressed in CHO cells. The format is cell-based. In outline: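 Displacement binding at cloned human 5-HT1E receptors expressed in CHO cells, using [³H]-5-HT as radioligand.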
Assay [5] addresses T2, Serotonin 3 (5-HT3) receptor (Rattus norvegicus, UniProt P35563+Q9JJ16).
T2 sequence (P35563 whole entry): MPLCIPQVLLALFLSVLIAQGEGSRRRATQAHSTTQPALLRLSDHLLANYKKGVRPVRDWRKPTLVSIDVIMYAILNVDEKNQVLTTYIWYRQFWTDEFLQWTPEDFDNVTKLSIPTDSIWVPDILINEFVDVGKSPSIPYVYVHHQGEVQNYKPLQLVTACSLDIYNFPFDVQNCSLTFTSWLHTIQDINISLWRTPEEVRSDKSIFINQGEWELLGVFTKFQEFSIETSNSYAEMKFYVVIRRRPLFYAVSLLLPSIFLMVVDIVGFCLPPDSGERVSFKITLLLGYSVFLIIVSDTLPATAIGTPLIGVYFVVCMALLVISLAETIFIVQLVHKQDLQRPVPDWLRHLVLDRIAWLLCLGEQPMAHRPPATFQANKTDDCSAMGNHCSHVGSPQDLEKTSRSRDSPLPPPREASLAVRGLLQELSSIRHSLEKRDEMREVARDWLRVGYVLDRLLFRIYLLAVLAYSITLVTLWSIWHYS
T2 sequence (Q9JJ16 whole entry): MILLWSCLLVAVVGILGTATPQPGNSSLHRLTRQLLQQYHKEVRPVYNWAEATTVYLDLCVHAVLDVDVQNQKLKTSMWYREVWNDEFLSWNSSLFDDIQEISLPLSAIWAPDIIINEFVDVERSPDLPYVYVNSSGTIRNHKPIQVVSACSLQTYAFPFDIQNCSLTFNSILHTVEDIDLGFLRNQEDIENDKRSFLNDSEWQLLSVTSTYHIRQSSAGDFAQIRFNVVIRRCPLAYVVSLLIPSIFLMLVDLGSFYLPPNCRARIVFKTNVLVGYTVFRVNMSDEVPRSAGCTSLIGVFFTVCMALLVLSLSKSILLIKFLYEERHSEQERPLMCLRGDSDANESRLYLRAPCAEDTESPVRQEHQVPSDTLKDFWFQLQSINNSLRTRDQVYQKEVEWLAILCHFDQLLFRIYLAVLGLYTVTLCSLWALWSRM
Kind of assay: Binding affinity against rat 5-hydroxytryptamine 3 receptor. The class given is protein-complex assay.

For assay [6], the target named is T3, Adrenergic receptor alpha-1 (Rattus norvegicus, UniProt P15823+P23944+P43140).
T3 sequence (P15823 whole entry): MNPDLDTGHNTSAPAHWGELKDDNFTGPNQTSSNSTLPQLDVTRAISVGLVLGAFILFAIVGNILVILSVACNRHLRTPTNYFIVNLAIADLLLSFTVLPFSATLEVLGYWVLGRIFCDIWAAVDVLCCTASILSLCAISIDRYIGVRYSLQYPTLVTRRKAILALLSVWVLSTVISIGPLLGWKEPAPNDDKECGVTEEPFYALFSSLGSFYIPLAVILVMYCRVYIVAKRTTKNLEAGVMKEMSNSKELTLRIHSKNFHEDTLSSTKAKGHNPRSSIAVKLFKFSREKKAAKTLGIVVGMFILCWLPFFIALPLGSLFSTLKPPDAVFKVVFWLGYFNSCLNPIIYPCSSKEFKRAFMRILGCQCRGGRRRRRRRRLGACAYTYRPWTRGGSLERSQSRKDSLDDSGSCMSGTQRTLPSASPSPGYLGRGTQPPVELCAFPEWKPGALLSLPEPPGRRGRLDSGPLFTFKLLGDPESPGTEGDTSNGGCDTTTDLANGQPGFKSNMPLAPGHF
T3 sequence (P23944 whole entry): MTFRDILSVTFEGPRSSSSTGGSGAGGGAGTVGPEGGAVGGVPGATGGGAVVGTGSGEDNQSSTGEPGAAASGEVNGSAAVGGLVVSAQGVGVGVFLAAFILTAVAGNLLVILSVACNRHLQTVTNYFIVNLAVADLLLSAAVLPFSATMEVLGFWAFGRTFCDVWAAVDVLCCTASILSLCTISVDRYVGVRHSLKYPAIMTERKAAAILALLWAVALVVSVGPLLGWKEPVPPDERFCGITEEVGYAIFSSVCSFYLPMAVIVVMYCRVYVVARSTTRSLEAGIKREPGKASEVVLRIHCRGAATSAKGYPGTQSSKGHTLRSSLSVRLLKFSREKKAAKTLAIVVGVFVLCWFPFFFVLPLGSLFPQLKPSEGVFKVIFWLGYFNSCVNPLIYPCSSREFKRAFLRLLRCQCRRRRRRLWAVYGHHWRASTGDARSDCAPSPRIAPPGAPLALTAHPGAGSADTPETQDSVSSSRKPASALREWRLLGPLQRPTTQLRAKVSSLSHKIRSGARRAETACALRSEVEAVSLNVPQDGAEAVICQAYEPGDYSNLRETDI
T3 sequence (P43140 whole entry): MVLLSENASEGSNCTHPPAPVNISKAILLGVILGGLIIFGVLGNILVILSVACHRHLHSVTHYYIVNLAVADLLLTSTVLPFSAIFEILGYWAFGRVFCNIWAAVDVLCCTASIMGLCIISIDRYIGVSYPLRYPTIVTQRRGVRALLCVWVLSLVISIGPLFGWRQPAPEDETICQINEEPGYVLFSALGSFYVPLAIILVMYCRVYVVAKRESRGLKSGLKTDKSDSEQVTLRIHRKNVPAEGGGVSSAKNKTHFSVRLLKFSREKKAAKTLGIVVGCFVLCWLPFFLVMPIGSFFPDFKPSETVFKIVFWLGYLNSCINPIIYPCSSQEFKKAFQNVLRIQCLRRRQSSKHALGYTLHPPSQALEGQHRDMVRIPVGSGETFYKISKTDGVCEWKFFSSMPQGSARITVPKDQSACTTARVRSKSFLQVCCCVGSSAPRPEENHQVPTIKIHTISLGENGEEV
Kind of assay: Binding affinity against rat Alpha-1 adrenergic receptor. The class given is protein assay.

The target of assay [7] is 5-hydroxytryptamine receptor 1D (Cavia porcellus, UniProt Q60484). Kind of assay: Binding affinity against guinea pig 5-hydroxytryptamine 1D receptor.
The target of another assay is D(3) dopamine receptor (Homo sapiens, UniProt P35462). Description: Binding affinity human Dopamine receptor D3 expressed in CHO cells using [125I]iodosulpiride. The format is cell-based.
Assay [8] deals with T4, 5-hydroxytryptamine receptor 1A (Rattus norvegicus, UniProt P19327).
T4 sequence (P19327 whole entry): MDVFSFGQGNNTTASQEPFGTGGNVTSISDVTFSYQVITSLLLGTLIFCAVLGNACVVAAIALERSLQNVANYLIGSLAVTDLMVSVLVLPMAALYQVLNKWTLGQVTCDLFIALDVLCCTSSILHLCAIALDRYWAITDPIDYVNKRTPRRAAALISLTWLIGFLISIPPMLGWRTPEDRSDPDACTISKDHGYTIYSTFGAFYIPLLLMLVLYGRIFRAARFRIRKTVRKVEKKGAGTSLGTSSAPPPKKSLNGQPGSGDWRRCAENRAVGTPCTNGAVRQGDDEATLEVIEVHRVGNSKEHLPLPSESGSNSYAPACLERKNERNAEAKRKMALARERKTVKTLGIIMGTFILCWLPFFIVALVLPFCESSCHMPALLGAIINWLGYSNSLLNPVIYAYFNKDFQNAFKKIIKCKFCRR
Description: Binding affinity against rat 5-hydroxytryptamine 1A receptor.

Assay [9] has as its target 5-hydroxytryptamine receptor 4 (Rattus norvegicus, UniProt Q62758). Kind of assay: Binding affinity against rat 5-hydroxytryptamine 4 receptor.
The target in the next assay is D(2) dopamine receptor (Homo sapiens, UniProt P14416). Kind of assay: Binding affinity against human Dopamine receptor D2 expressed in CHO cells using [125I]iodosulpiride. The class given is cell-based.
The next assay concerns the target T5, Adenosine receptor A1 (Rattus norvegicus, UniProt P25099).
T5 sequence (P25099 whole entry): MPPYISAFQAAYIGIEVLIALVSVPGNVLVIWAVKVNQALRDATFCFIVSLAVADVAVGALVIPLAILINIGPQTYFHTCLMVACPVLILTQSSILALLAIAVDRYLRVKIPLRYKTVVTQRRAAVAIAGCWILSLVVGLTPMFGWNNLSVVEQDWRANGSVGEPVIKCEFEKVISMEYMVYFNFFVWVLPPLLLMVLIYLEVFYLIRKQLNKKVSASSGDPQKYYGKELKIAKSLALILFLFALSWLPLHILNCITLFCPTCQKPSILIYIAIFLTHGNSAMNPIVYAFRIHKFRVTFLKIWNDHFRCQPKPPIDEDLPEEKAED
Kind of assay: Binding affinity against rat Adenosine A1 receptor.

The target of a further assay is Histamine H1 receptor (Cavia porcellus, UniProt P31389). Kind of assay: Binding affinity against guinea pig H1 receptor.
Assay [10] has as its target T1, 5-hydroxytryptamine receptor 2C. Described as §2. The format is cell-based, HEK293. In outline: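 Radioligand binding to cloned human receptor in 293 cells with [3H]mesulergine; values are means ± SEM of at least 3 determinations.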
This is another data set of the same source.

Some results are limits rather than exact numbers.

Sequence of 5-hydroxytryptamine receptor 2B (P30994 whole entry): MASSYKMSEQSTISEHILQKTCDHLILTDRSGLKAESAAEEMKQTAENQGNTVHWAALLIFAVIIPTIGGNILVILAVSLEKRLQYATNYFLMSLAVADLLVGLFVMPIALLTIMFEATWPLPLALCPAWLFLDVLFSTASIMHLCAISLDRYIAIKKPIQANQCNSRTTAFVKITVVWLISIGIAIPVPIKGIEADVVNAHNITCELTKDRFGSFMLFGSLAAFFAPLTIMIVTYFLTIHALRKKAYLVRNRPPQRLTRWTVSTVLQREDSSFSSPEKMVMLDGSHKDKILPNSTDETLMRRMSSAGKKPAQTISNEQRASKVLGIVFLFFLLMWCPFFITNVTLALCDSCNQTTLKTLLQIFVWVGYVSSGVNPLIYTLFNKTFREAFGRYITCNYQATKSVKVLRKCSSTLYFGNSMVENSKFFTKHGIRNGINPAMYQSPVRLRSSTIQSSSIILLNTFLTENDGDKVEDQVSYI
Sequence of 5-hydroxytryptamine receptor 2A (P28223 whole entry): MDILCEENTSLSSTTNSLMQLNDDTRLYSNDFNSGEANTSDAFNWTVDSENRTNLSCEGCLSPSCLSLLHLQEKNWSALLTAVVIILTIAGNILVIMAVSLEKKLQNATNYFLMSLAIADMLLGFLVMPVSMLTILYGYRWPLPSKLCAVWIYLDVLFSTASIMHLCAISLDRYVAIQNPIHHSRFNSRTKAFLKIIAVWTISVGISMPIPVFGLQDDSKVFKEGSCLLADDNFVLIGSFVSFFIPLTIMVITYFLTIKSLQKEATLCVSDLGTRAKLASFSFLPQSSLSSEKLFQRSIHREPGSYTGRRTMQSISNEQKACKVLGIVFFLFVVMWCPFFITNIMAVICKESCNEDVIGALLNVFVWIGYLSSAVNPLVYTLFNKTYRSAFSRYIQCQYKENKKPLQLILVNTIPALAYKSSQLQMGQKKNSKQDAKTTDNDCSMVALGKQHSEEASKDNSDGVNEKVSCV
Sequence of D(3) dopamine receptor (P35462 whole entry): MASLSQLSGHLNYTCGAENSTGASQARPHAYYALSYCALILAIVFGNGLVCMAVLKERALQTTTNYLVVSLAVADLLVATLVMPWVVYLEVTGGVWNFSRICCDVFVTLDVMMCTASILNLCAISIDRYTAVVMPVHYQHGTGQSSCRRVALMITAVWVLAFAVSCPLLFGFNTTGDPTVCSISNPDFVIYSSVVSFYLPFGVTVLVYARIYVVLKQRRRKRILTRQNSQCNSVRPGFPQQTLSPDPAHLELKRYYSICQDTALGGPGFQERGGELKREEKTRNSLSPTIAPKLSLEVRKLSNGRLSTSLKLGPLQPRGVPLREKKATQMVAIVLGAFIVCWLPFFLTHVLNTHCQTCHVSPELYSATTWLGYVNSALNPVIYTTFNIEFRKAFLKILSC
Sequence of Histamine H1 receptor (P31389 whole entry): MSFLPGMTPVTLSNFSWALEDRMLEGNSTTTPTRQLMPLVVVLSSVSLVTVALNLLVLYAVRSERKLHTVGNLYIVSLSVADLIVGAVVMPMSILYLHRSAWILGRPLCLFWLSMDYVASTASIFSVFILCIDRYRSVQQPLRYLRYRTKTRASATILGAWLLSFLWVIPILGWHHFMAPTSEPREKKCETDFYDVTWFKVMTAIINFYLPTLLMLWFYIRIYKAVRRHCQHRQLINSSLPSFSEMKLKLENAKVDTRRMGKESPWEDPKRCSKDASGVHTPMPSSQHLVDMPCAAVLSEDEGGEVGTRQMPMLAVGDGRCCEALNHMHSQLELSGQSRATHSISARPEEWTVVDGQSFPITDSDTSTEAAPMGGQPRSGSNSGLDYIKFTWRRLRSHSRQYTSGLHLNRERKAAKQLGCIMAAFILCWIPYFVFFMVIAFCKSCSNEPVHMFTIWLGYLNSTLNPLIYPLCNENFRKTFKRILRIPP
Sequence of 5-hydroxytryptamine receptor 1E (P28566 whole entry): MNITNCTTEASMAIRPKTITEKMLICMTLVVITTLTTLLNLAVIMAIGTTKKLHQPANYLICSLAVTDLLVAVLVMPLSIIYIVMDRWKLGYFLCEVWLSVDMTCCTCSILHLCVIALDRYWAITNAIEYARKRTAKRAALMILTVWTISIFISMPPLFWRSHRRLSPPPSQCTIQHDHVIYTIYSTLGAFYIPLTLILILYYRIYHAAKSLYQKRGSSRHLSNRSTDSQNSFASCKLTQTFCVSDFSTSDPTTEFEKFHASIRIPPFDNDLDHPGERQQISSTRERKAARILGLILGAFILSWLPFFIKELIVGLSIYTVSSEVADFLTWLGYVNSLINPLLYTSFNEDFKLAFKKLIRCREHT
Sequence of 5-hydroxytryptamine receptor 1D (Q60484 whole entry): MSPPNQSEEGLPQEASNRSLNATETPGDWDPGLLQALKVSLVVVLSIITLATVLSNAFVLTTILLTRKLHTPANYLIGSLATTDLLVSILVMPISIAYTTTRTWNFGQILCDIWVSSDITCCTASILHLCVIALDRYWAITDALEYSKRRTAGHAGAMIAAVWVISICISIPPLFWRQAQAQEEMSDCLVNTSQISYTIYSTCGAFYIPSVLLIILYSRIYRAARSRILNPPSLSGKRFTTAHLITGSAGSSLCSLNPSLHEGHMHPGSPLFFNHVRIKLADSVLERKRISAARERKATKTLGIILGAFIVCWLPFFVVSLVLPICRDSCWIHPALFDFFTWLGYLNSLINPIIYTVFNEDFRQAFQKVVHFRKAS
Sequence of D(2) dopamine receptor (P14416 whole entry): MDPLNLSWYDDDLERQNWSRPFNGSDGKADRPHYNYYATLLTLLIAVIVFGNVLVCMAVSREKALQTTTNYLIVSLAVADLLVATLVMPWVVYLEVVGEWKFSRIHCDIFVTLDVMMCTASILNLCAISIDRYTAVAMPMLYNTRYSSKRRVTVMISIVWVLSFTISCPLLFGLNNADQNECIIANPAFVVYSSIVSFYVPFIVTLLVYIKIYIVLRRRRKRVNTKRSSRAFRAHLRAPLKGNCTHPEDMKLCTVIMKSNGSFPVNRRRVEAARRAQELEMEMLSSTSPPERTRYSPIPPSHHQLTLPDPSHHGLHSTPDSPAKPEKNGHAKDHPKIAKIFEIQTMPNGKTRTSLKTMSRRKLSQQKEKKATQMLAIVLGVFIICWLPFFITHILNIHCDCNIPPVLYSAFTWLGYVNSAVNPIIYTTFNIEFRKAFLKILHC
Sequence of 5-hydroxytryptamine receptor 4 (Q62758 whole entry): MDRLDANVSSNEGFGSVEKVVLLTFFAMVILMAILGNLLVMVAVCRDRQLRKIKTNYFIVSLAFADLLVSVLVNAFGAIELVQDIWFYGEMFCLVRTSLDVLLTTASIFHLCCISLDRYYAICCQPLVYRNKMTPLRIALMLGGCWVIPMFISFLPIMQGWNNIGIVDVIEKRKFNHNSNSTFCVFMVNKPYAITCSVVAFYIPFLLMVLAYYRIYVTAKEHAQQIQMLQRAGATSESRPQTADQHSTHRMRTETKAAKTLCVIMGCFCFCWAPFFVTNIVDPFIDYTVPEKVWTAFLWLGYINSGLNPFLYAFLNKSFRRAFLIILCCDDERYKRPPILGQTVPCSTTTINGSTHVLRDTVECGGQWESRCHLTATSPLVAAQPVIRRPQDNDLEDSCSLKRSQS

Turning to `Cn1ccc2c3c(ccc21)N(C(=O)Nc1cccnc1)CC3`, the values for the inhibition constant (Ki) in [1] and in assay [2] were 2880 nM and 66.1 nM, respectively. Besides, the Kb in assay [3] is 17.8 nM.
In the case of `Cn1ccc2cc3c(cc21)CCN3C(=O)Nc1cccnc1`, the ED50 with Rattus norvegicus was 5.5 mg/kg. Besides, the Ki (as a rule, the equilibrium dissociation constant of an inhibitor or competing ligand from its target) was 1620 nM in [1]; over 5010 nM in [4]; over 10000 nM in [5]; over 1000 nM in [7]; over 10000 nM on D(3) dopamine receptor; over 10000 nM in assay [8]. For the same compound, the Ki is 5010 nM in assay [9], over 10000 nM on D(2) dopamine receptor, over 50100 nM on Adenosine receptor A1 and over 10000 nM at Histamine H1 receptor. This compound returned a Log Ki in assay [6] of over -5. Also, the Kb in [3] is 3.31 nM.
For `Cn1ccc2cc3c(cc21)CCCN3C(=O)Nc1cccnc1`, the Ki is over 6310 nM in assay [1] and 4070 nM in assay [2]. In [3], the Kb is 53.7 nM.
With `Cl.Cn1ccc2cc(NC(=O)Nc3cccnc3)ccc21`, in the assay on Rattus norvegicus, the ED50 amounted to 19.2 mg/kg. In assay [10], this compound gave a Ki of 138 nM. The Kb in assay [3] was 39.8 nM.
For the compound `Cn1ccc2c3c(ccc21)N(C(=O)Nc1cccnc1)CCC3`, the Ki in assay [1] and in assay [2] was over 6310 nM each time. Besides, in assay [3], the Kb was 60.3 nM.

These data come from ChEMBL document CHEMBL1128425, “5-Methyl-1-(3-pyridylcarbamoyl)-1,2,3,5-tetrahydropyrrolo[2,3-f]indole: a novel 5-HT2C/5-HT2B receptor antagonist with improved affinity, selectivity, and oral activity” (J Med Chem, 1995).
